Source: ChEMBL document CHEMBL1649314, “Experimental murine scedosporiosis: histopathology and azole treatment” (2010)
≈ marks a conversion by molar mass, not a printed value. Calls of active or inactive are those of the source. No cut-off for these calls is given here.

Experiments:
Scedosporium apiospermum [1] = test: Antifungal activity against Scedosporium apiospermum IHEM 14464 by broth dilution method; assay type: functional
Scedosporium boydii [2] = test: Antifungal activity against Scedosporium boydii FMR 8627 infected in immunosuppressed OF1 mouse assessed as reduction in kidney fungal burden at 40 mg/kg, po BID administered 24 hrs postinfection for 10 days measured after 20 days; assay type: functional, organism-based; parameters: dose 40 mg/kg
[3] = Antifungal activity against Scedosporium aurantiacum CBS 116910 by broth dilution method; assay type: functional
Scedosporium boydii [4] = test: Antifungal activity against Scedosporium boydii FMR 8627 by broth dilution method; assay type: functional
Scedosporium boydii [5] = test: Antifungal activity against Scedosporium boydii FMR 6694 infected in immunosuppressed OF1 mouse assessed as prolonged survival of mouse at 20 mg/kg, po BID administered 24 hrs postinfection for 10 days measured after 20 days; assay type: functional, organism-based; parameters: dose 20 mg/kg
Procedure, shortened: (§1)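 Male OF1 mice, groups of 10, immunosuppressed 1 day before infection with cyclophosphamide 200 mg/kg i.p. plus 5-fluorouracil 150 mg/kg i.v. Infected i.v. via tail vein with 1 × 10^4 CFU in 0.2 ml saline. Oral treatment began 24 h post-challenge for 10 days. Mice checked daily for 20 days. Survival by Kaplan-Meier, compared by log rank test.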

[6] = Antifungal activity against Scedosporium aurantiacum CBS 116910 infected in immunosuppressed OF1 mouse assessed as prolonged survival of mouse at 20 mg/kg, po BID administered 24 hrs postinfection for 10 days measured after 20 days; assay type: functional, organism-based; parameters: dose 20 mg/kg; procedure, shortened: as §1
Scedosporium apiospermum [7] = test: Antifungal activity against Scedosporium apiospermum CBS 117407 infected in immunosuppressed OF1 mouse assessed as prolonged survival of mouse at 40 mg/kg, po BID administered 24 hrs postinfection for 10 days measured after 20 days; assay type: functional, organism-based; parameters: dose 40 mg/kg
Scedosporium apiospermum [8] = test: Antifungal activity against Scedosporium apiospermum IHEM 14464 infected in immunosuppressed OF1 mouse assessed as prolonged survival of mouse at 20 mg/kg, po BID administered 24 hrs postinfection for 10 days measured after 20 days; assay type: functional, organism-based; parameters: dose 20 mg/kg; procedure, shortened: as §1
Scedosporium boydii [9] = test: Antifungal activity against Scedosporium boydii FMR 8627 infected in immunosuppressed OF1 mouse assessed as reduction in kidney fungal burden at 20 mg/kg, po BID administered 24 hrs postinfection for 10 days measured after 20 days; assay type: functional, organism-based; parameters: dose 20 mg/kg
Scedosporium apiospermum [10] = test: Antifungal activity against Scedosporium apiospermum IHEM 14464 infected in immunosuppressed OF1 mouse assessed as reduction in kidney fungal burden at 20 mg/kg, po BID administered 24 hrs postinfection for 10 days measured after 20 days; assay type: functional, organism-based; parameters: dose 20 mg/kg
Scedosporium boydii [11] = test: Antifungal activity against Scedosporium boydii FMR 6694 infected in immunosuppressed OF1 mouse assessed as reduction in kidney fungal burden at 20 mg/kg, po BID administered 24 hrs postinfection for 10 days measured after 20 days; assay type: functional, organism-based; parameters: dose 20 mg/kg
Scedosporium boydii [12] = test: Antifungal activity against Scedosporium boydii FMR 6694 infected in immunosuppressed OF1 mouse assessed as reduction in brain fungal burden at 20 mg/kg, po BID administered 24 hrs postinfection for 10 days measured after 20 days; assay type: functional, organism-based; parameters: dose 20 mg/kg
Scedosporium boydii [13] = test: Antifungal activity against Scedosporium boydii FMR 8627 infected in immunosuppressed OF1 mouse assessed as prolonged survival of mouse at 20 mg/kg, po BID administered 24 hrs postinfection for 10 days measured after 20 days; assay type: functional, organism-based; parameters: dose 20 mg/kg
Procedure, shortened: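 Male OF1 mice were immunosuppressed 1 day before infection with cyclophosphamide 200 mg/kg i.p. plus 5-fluorouracil 150 mg/kg i.v. They were infected i.v. via a lateral tail vein with 1 × 10^4 CFU/mouse in 0.2 ml saline. Oral dosing was 10 or 20 mg/kg twice daily, or 20 or 40 mg/kg once daily (those mice and controls drank grapefruit juice from day −3). Dosing ran 24 h post-challenge for 10 days; 10 mice/group; observed daily to day 20; Kaplan-Meier with log rank test.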

Scedosporium apiospermum [14] = test: Antifungal activity against Scedosporium apiospermum IHEM 14464 infected in immunosuppressed OF1 mouse assessed as reduction in kidney fungal burden at 40 mg/kg, po BID administered 24 hrs postinfection for 10 days measured after 20 days; assay type: functional, organism-based; parameters: dose 40 mg/kg
[15] = Antifungal activity against Scedosporium aurantiacum IHEM 15458 infected in immunosuppressed OF1 mouse assessed as prolonged survival of mouse at 20 mg/kg, po BID administered 24 hrs postinfection for 10 days measured after 20 days; assay type: functional, organism-based; parameters: dose 20 mg/kg; procedure, shortened: as §1
Scedosporium boydii [16] = test: Antifungal activity against Scedosporium boydii FMR 8627 infected in immunosuppressed OF1 mouse assessed as reduction in brain fungal burden at 20 mg/kg, po BID administered 24 hrs postinfection for 10 days measured after 20 days; assay type: functional, organism-based; parameters: dose 20 mg/kg
Scedosporium aurantiacum [17] = test: Antifungal activity against Scedosporium aurantiacum CBS 116910 infected in immunosuppressed OF1 mouse assessed as reduction in kidney fungal burden at 20 mg/kg, po BID administered 24 hrs postinfection for 10 days measured after 20 days; assay type: functional, organism-based; parameters: dose 20 mg/kg
Scedosporium apiospermum [18] = test: Antifungal activity against Scedosporium apiospermum IHEM 14464 infected in immunosuppressed OF1 mouse assessed as prolonged survival of mouse at 40 mg/kg, po BID administered 24 hrs postinfection for 10 days measured after 20 days; assay type: functional, organism-based; parameters: dose 40 mg/kg
Scedosporium apiospermum [19] = test: Antifungal activity against Scedosporium apiospermum IHEM 14464 infected in immunosuppressed OF1 mouse assessed as reduction in brain fungal burden at 20 mg/kg, po BID administered 24 hrs postinfection for 10 days measured after 20 days; assay type: functional, organism-based; parameters: dose 20 mg/kg
[20] = Antifungal activity against Scedosporium aurantiacum IHEM 15458 by broth dilution method; assay type: functional
Scedosporium apiospermum [21] = test: Antifungal activity against Scedosporium apiospermum CBS 117407 infected in immunosuppressed OF1 mouse assessed as reduction in brain fungal burden at 20 mg/kg, po BID administered 24 hrs postinfection for 10 days measured after 20 days; assay type: functional, organism-based; parameters: dose 20 mg/kg
Scedosporium aurantiacum [22] = test: Antifungal activity against Scedosporium aurantiacum IHEM 15458 infected in immunosuppressed OF1 mouse assessed as reduction in kidney fungal burden at 20 mg/kg, po BID administered 24 hrs postinfection for 10 days measured after 20 days; assay type: functional, organism-based; parameters: dose 20 mg/kg
Scedosporium boydii [23] = test: Antifungal activity against Scedosporium boydii FMR 6694 infected in immunosuppressed OF1 mouse assessed as prolonged survival of mouse at 40 mg/kg, po BID administered 24 hrs postinfection for 10 days measured after 20 days; assay type: functional, organism-based; parameters: dose 40 mg/kg
Scedosporium apiospermum [24] = test: Antifungal activity against Scedosporium apiospermum CBS 117407 infected in immunosuppressed OF1 mouse assessed as prolonged survival of mouse at 20 mg/kg, po BID administered 24 hrs postinfection for 10 days measured after 20 days; assay type: functional, organism-based; parameters: dose 20 mg/kg; procedure, shortened: as §1
Scedosporium boydii [25] = test: Antifungal activity against Scedosporium boydii FMR 8627 infected in immunosuppressed OF1 mouse assessed as prolonged survival of mouse at 40 mg/kg, po BID administered 24 hrs postinfection for 10 days measured after 20 days; assay type: functional, organism-based; parameters: dose 40 mg/kg
Scedosporium aurantiacum [26] = test: Antifungal activity against Scedosporium aurantiacum IHEM 15458 infected in immunosuppressed OF1 mouse assessed as reduction in kidney fungal burden at 40 mg/kg, po BID administered 24 hrs postinfection for 10 days measured after 20 days; assay type: functional, organism-based; parameters: dose 40 mg/kg
Scedosporium aurantiacum [27] = test: Antifungal activity against Scedosporium aurantiacum CBS 116910 infected in immunosuppressed OF1 mouse assessed as reduction in brain fungal burden at 20 mg/kg, po BID administered 24 hrs postinfection for 10 days measured after 20 days; assay type: functional, organism-based; parameters: dose 20 mg/kg
Scedosporium apiospermum [28] = test: Antifungal activity against Scedosporium apiospermum CBS 117407 infected in immunosuppressed OF1 mouse assessed as reduction in kidney fungal burden at 20 mg/kg, po BID administered 24 hrs postinfection for 10 days measured after 20 days; assay type: functional, organism-based; parameters: dose 20 mg/kg
Scedosporium aurantiacum [29] = test: Antifungal activity against Scedosporium aurantiacum IHEM 15458 infected in immunosuppressed OF1 mouse assessed as reduction in brain fungal burden at 20 mg/kg, po BID administered 24 hrs postinfection for 10 days measured after 20 days; assay type: functional, organism-based; parameters: dose 20 mg/kg
[30] = Antifungal activity against Scedosporium aurantiacum IHEM 15458 infected in immunosuppressed OF1 mouse assessed as prolonged survival of mouse at 40 mg/kg, po BID administered 24 hrs postinfection for 10 days measured after 20 days; assay type: functional, organism-based; parameters: dose 40 mg/kg
[31] = Antifungal activity against Scedosporium aurantiacum CBS 116910 infected in immunosuppressed OF1 mouse assessed as prolonged survival of mouse at 40 mg/kg, po BID administered 24 hrs postinfection for 10 days measured after 20 days; assay type: functional, organism-based; parameters: dose 40 mg/kg
Scedosporium boydii [32] = test: Antifungal activity against Scedosporium boydii FMR 6694 by broth dilution method; assay type: functional
Scedosporium apiospermum [33] = test: Antifungal activity against Scedosporium apiospermum CBS 117407 by broth dilution method; assay type: functional
Scedosporium boydii [34] = test: Antifungal activity against Scedosporium boydii FMR 6694 infected in immunosuppressed OF1 mouse assessed as reduction in kidney fungal burden at 40 mg/kg, po BID administered 24 hrs postinfection for 10 days measured after 20 days; assay type: functional, organism-based; parameters: dose 40 mg/kg
Scedosporium aurantiacum [35] = test: Antifungal activity against Scedosporium aurantiacum CBS 116910 infected in immunosuppressed OF1 mouse assessed as reduction in kidney fungal burden at 40 mg/kg, po BID administered 24 hrs postinfection for 10 days measured after 20 days; assay type: functional, organism-based; parameters: dose 40 mg/kg
Scedosporium apiospermum [36] = test: Antifungal activity against Scedosporium apiospermum CBS 117407 infected in immunosuppressed OF1 mouse assessed as reduction in kidney fungal burden at 40 mg/kg, po BID administered 24 hrs postinfection for 10 days measured after 20 days; assay type: functional, organism-based; parameters: dose 40 mg/kg

C[C@@H](c1ncncc1F)[C@](O)(Cn1cncn1)c1ccc(F)cc1F [VORICONAZOLE]
MIC (Scedosporium apiospermum [1]): 0.25 µg/mL (≈ 0.716 µM) | Activity (Scedosporium boydii [2]): Active | MIC [3]: 32 µg/mL (≈ 91.6 µM) | MIC (Scedosporium boydii [4]): 0.5 µg/mL (≈ 1.43 µM) | Activity (Scedosporium boydii [5]): Active | Activity [6]: Active | Activity (Scedosporium apiospermum [7]): Active | Activity (Scedosporium apiospermum [8]): Active | Activity (Scedosporium boydii [9]): Active | Activity (Scedosporium apiospermum [10]): Active | Activity (Scedosporium boydii [11]): inactive | Activity (Scedosporium boydii [12]): inactive | Activity (Scedosporium boydii [13]): Active | Activity (Scedosporium apiospermum [14]): Active | Activity [15]: Active | Activity (Scedosporium boydii [16]): Active | Activity (Scedosporium aurantiacum [17]): Active | Activity (Scedosporium apiospermum [18]): Active | Activity (Scedosporium apiospermum [19]): Active | MIC [20]: 1 µg/mL (≈ 2.86 µM) | Activity (Scedosporium apiospermum [21]): Active | Activity (Scedosporium aurantiacum [22]): Active | Activity (Scedosporium boydii [23]): Active | Activity (Scedosporium apiospermum [24]): Active | Activity (Scedosporium boydii [25]): Active | Activity (Scedosporium aurantiacum [26]): Active | Activity (Scedosporium aurantiacum [27]): Active | Activity (Scedosporium apiospermum [28]): Active | Activity (Scedosporium aurantiacum [29]): Active | Activity [30]: Active | Activity [31]: Active | MIC (Scedosporium boydii [32]): 1 µg/mL (≈ 2.86 µM) | MIC (Scedosporium apiospermum [33]): 0.5 µg/mL (≈ 1.43 µM) | Activity (Scedosporium boydii [34]): inactive | Activity (Scedosporium aurantiacum [35]): Active | Activity (Scedosporium apiospermum [36]): Active
